From PubChem BioAssay
An excerpt weighted towards active compounds, which were near 3.6% of everything screened.
BB579 growth dn – growth inhibitors of yeast BB579 in restrictive medium, primary screen, yeast lifespan-shortening project, S. cerevisiae. OD615, 48 h. inhibition, % at 10 µM. 140,000 tested, 0.51% active. AID 804, 2007;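 active = inhibition above a set limit, 3 SD over the mean compound inhibition, cut at about 44% in these data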
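Test system: S. cerevisiae DeaD strain BB579 yeast; Medium: restrictive CSMM-D medium; Compound: one dose, 10 µM compound with 0.25% DMSO; Incubation: 4 h cell preincubation, 48 h compound exposure, 30 °C humidified; Signal: OD at 615 nm; Benchmarks: amphotericin B at 10 µg/mL as positive control.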
RAM inhibit – inhibitors of the yeast RAM network, primary screen, dse1pr::URA3 reporter, 5-FOA selection; S. cerevisiae dse1pr::URA3 reporter, 5-FOA growth OD615, 2 d; analog-sensitive cbk1-as2 kinase mutant strain; inhibition, % at 50 µM; 190,000 tested, 1.8% active; AID 868, 2007;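 active = inhibition above a set limit, 3 SD over mean compound inhibition, cut at about 8.4% in these data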;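 also: 0% = DMSO-only wells with no growth and 100% = 10 µM 1-NA-PP1 full growth; inhibition rescues growth on 5-FOA so higher OD means more RAM inhibition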
Measles CPE – compounds protecting cells from measles virus cytopathic effect, primary screen, measles RdRp inhibitor project, single point, MLSMR library, absorbance | Measles virus-infected cells, CPE protection | protection (pct of control), % at 4 µM | 140,000 tested, 1.5% active; in the data active = protection mostly above about 24%, no sharp cut-off; inactive = mostly below about 26%
Yeast life ext – compounds extending yeast replicative lifespan, primary screen, S. cerevisiae, OD615; 130,000 tested, 0.68% active; S. cerevisiae growth with nicotinamide; deaD strain in restrictive glucose medium; inhibition of the nicotinamide effect, % at 10 µM;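 active = inhibition above a set limit, placed 3 SD over the median of all compounds, cut at about 26% in these data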;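 also: 0% = nicotinamide-treated wells and 100% = cells grown without nicotinamide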
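System: DeaD-strain S. cerevisiae / Buffer or medium: CSMM-D, restrictive glucose (dextrose) synthetic minimal medium / Probe or stimulus: nicotinamide, 1.5 mM, co-present with compound / Compound: one concentration, 10 µM, DMSO 0.25% / Incubation: 48 h compound exposure at 30 °C, humidified / Technique: optical density (absorbance) at 615 nm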
The depositor's hits bear a star.

CCc1nc(Nc2ccc3c(c2)OCO3)c2oc3ccccc3c2n1 was read as BB579 growth dn -57, RAM inhibit 1, Measles CPE 57* and Yeast life ext -30.
Screening O=C(CSc1nnc(-c2ccco2)c(-c2ccco2)n1)c1ccccc1 returned RAM inhibit 10*.
`CCCN(CC1CC1)C(=O)COC(=O)c1ccc2c(c1)C(=O)N(c1ccc(OCC)cc1)C2=O` gave RAM inhibit 11*.
For Cc1ccc(NCC(=O)N/N=C/c2cccc(Oc3ccccc3)c2)cc1 the results were BB579 growth dn -26, RAM inhibit 10*, Measles CPE 11 and Yeast life ext -6.
Screening CCCN1CCN(C(=O)c2cccc3c2C(=O)N(CCOC)C3)CC1 returned BB579 growth dn -34, RAM inhibit 0, Measles CPE 44* and Yeast life ext -5.
Screening Cc1ccc(NC(=O)C(OC(=O)c2ccccc2Cl)c2ccccc2)cc1Cl (configuration not stated) returned BB579 growth dn -36, RAM inhibit 8.9*, Measles CPE 5 and Yeast life ext 6.
Screening O=C(Nc1ccc(N2CCN(C(=O)c3ccccc3)CC2)cc1)c1cc2ccccc2o1 returned BB579 growth dn -59, RAM inhibit 1, Measles CPE 5 and Yeast life ext -13.
For COc1ccc(OC)c(C(=O)COC(=O)c2ccccc2O)c1 the results were BB579 growth dn 0, RAM inhibit 8.7*, Measles CPE 2 and Yeast life ext -19.
For Cn1ncc2c(Nc3ccc(-c4ccccc4)cc3)ncnc21 the results were BB579 growth dn -43, RAM inhibit 3, Measles CPE 75* and Yeast life ext -25.
Screening CCO/C=C1/C(=O)N(Cc2ccccc2)C(=O)c2ccccc21 returned BB579 growth dn 13, RAM inhibit -1, Measles CPE 3 and Yeast life ext 32*.
Screening Cc1ccccc1CC1(CO)CCCN(Cc2nc(-c3cccs3)oc2C)C1 (configuration not stated) returned RAM inhibit 1.
For Nc1nnc(SCc2cn3cc(Cl)ccc3n2)s1 the results were RAM inhibit 1.
`Cc1c(Br)c([N+](=O)[O-])nn1CC(=O)Nc1c(C)n(C)n(-c2ccccc2)c1=O` gave BB579 growth dn -10, RAM inhibit 2, Measles CPE 6 and Yeast life ext 3.
Screening Cc1cc(NS(=O)(=O)c2ccc(NC(=O)CCN3C(=O)c4ccccc4C3=O)cc2)no1 returned BB579 growth dn -28, RAM inhibit 2, Measles CPE 1 and Yeast life ext -12.
COc1ccc(OC)c(-c2cc(C(=O)Nc3cccc(Cl)c3)no2)c1 was read as BB579 growth dn -35, RAM inhibit 2, Measles CPE 13 and Yeast life ext -10.
For CCCCSc1nnc([C@H](C)NC(=O)OC(C)(C)C)o1 the results were BB579 growth dn -26, RAM inhibit -1, Measles CPE 18 and Yeast life ext -6.
CCN(CC)c1ccc(/C=C(\C#N)C(=O)c2ccc(Br)cc2)cc1 was read as BB579 growth dn -32, RAM inhibit 9.2*, Measles CPE 4 and Yeast life ext -1.
CN1C(=O)C2(OCC(COc3ccc(Cl)cc3)O2)c2ccccc21 (configuration not stated) was read as BB579 growth dn -50, RAM inhibit 5, Measles CPE 2 and Yeast life ext -9.
For Cc1ccc(C(C[N+](=O)[O-])n2nc(C)cc2C)cc1 (configuration not stated) the results were BB579 growth dn 47*, RAM inhibit -1, Measles CPE 3 and Yeast life ext 19.
For Cc1ccc(O)c(C(=O)CC(=O)c2cccc(F)c2)c1 the results were BB579 growth dn 51*, RAM inhibit 0, Measles CPE 15 and Yeast life ext -4.
For O=C1C[C@@H](c2ccc(O)cc2)Oc2cc(O)cc(O)c21 the results were BB579 growth dn -32, RAM inhibit 1, Measles CPE 31* and Yeast life ext 3.
CCCCn1c(SCc2nc3ccccc3s2)nc2cc(S(N)(=O)=O)ccc21 was read as BB579 growth dn -11, RAM inhibit 2, Measles CPE 40* and Yeast life ext -3.
Screening O=C(NNS(=O)(=O)c1ccccc1)C(O)(c1ccccc1)c1ccccc1 returned BB579 growth dn 1, RAM inhibit 3, Measles CPE 63* and Yeast life ext 1.
`O=C(CSc1ccc2nnc(CCNS(=O)(=O)c3ccccc3)n2n1)Nc1nc2ccccc2s1` gave BB579 growth dn -11, RAM inhibit 0, Measles CPE 2 and Yeast life ext 5.
C=CCNc1oc(-c2cccs2)nc1S(=O)(=O)c1ccccc1 was read as RAM inhibit 0.
For CC(=O)c1ccc(N2CCN(C(=O)c3ccc(Cn4c(=S)[nH]c5ccc(N6CCOCC6)cc5c4=O)cc3)CC2)cc1 the results were RAM inhibit 9.4*.
CCC(=O)Nc1nc2ccc(S(C)(=O)=O)cc2s1 was read as BB579 growth dn -4, RAM inhibit 1 and Measles CPE 52*.
Screening COc1ccc(/C(=C/c2ccc(OC(F)F)c(OC)c2)C(=O)O)cc1OC returned BB579 growth dn -21, RAM inhibit 0, Measles CPE 60* and Yeast life ext -2.
Cc1cccc(NC(=S)NC2CC3CCCC(C2)N3Cc2ccccc2)c1C (configuration not stated) was read as RAM inhibit -1.
O=C(c1cnn(-c2ccccc2)c1)c1ccc2ccccc2c1O was read as BB579 growth dn -10, RAM inhibit 10*, Measles CPE 18 and Yeast life ext -10.
Screening O=C(c1ccc([N+](=O)[O-])cc1)n1nc(-c2ccccc2)nc1NCc1ccccc1 returned BB579 growth dn 2, RAM inhibit 7, Measles CPE 8 and Yeast life ext -22.
Screening Cc1ccc(/C=C2\C(=O)ON=C2c2ccccc2)o1 returned RAM inhibit 1.
`COc1ccc(C(CCN)Cc2ccccc2)cc1` (configuration not stated) gave RAM inhibit 3.
For COc1cccc(C(=O)Nc2ccc(F)cc2F)c1 the results were BB579 growth dn -37, RAM inhibit 0 and Measles CPE 45*.
CC(=O)Oc1ccc(C(=O)Nc2ccccc2C(=O)NCC(C)C)cc1 was read as BB579 growth dn -18, RAM inhibit 3, Measles CPE 54* and Yeast life ext -6.
Screening O=C1c2ccccc2C(=O)N1CCCCSc1nnnn1-c1ccccc1 returned BB579 growth dn -42, RAM inhibit 9.3*, Measles CPE 20 and Yeast life ext -9.
